pEC50, pIC50: −log10 of the molar value. Values after ≈ are worked out from the molar mass of the structure shown. Some results are limits rather than exact numbers.

Data set [1] concerns the target T1, Androgen receptor (Homo sapiens, UniProt P10275, W742C). In words: Agonist activity at human androgen receptor W741C mutant expressed in COS7 cells assessed as luciferase activity after 24 hrs by reporter gene assay. It counts as functional, cell-based, COS-7. For orientation: A reporter such as luciferase makes a cellular process visible.
Data set [2] is described as follows: Solubility in aqueous buffer solution at pH 6.8. It counts as physicochemical. The procedure, abridged: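 DMSO stock added to aqueous buffer at pH 6.8 and incubated. Precipitate removed by filtration; filtrate concentration measured by HPLC.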
Data set [3] addresses T1, Androgen receptor. In words: Antagonist activity at human androgen receptor W741C mutant expressed in COS7 cells assessed as inhibition of DHT-induced luciferase activity after 24 hrs by reporter gene assay. It counts as functional, cell-based, COS-7.
Data set [4] deals with T2, Androgen receptor (Homo sapiens, UniProt P10275, T878A). The experiment in a line: Displacement of [17-alpha-methyl-3H]-mibolerone from human androgen receptor T877A mutant expressed in HEK293 derived FreeStyle293F cells after 3 hrs. It counts as cell-based.
T2 sequence (P10275 whole entry T878A): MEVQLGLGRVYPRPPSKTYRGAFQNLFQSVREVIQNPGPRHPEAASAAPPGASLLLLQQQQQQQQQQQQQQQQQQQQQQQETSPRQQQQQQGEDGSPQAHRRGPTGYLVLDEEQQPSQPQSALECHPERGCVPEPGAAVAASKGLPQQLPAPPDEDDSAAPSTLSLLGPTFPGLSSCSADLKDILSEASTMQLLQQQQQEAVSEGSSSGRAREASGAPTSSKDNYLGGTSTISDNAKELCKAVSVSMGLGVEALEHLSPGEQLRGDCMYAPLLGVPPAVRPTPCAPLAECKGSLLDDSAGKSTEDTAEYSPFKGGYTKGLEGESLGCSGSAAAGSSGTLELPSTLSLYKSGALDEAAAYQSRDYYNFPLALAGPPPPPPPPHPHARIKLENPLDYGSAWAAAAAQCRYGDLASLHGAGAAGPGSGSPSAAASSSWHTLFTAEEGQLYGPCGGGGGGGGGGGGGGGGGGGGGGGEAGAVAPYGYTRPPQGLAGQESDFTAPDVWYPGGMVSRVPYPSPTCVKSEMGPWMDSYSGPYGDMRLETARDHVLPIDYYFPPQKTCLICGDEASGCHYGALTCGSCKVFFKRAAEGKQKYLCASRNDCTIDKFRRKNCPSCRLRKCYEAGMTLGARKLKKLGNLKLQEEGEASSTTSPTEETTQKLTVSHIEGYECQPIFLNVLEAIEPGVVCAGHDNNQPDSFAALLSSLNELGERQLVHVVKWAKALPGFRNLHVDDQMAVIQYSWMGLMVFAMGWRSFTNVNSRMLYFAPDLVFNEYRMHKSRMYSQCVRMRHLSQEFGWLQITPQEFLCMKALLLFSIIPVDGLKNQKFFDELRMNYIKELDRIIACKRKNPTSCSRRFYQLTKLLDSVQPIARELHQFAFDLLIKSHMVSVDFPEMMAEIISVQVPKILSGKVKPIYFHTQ
The target in data set [5] is T2, Androgen receptor. The experiment in a line: Antagonist activity at human androgen receptor T877A mutant expressed in COS7 cells assessed as inhibition of DHT-induced luciferase activity after 24 hrs by reporter gene assay. It counts as functional, cell-based, COS-7.
The target of data set [6] is T3, Androgen receptor (Homo sapiens, UniProt P10275).
T3 sequence (P10275 whole entry): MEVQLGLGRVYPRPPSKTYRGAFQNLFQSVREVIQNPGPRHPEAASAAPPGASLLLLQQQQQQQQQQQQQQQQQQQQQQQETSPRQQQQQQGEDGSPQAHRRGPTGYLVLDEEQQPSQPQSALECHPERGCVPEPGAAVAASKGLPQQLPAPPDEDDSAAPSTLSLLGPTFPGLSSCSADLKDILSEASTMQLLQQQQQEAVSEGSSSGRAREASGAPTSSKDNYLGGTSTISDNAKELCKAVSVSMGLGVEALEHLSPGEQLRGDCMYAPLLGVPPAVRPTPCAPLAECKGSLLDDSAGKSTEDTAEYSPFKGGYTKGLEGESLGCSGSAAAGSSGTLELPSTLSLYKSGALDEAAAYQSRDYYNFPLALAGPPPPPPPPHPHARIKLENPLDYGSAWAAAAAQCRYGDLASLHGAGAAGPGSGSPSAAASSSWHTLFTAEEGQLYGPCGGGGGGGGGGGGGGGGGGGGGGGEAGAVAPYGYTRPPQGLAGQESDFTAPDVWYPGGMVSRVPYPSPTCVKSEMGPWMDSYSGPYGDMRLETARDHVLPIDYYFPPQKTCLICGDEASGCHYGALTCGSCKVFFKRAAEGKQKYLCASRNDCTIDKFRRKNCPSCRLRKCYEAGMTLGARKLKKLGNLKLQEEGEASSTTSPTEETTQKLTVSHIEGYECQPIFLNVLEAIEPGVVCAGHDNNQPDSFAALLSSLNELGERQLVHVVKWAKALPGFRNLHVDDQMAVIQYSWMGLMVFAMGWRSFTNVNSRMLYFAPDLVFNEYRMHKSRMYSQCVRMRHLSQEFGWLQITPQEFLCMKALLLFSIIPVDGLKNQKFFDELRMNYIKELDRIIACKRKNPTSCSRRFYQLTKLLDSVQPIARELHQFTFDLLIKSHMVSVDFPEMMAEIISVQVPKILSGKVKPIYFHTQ
The experiment in a line: Displacement of [17-alpha-methyl-3H]-mibolerone from human androgen receptor expressed in HEK293 derived FreeStyle293F cells after 3 hrs. It counts as cell-based.

The target in data set [7] is T3, Androgen receptor. The experiment in a line: Agonist activity at human androgen receptor expressed in COS7 cells assessed as luciferase activity after 24 hrs by reporter gene assay. It counts as functional, cell-based, COS-7.
Data set [8] concerns the target T3, Androgen receptor. The experiment in a line: Antagonist activity at human androgen receptor expressed in COS7 cells assessed as inhibition of DHT-induced luciferase activity after 24 hrs by reporter gene assay. It counts as functional, cell-based, COS-7.
Data set [9] addresses T2, Androgen receptor. The experiment in a line: Agonist activity at human androgen receptor T877A mutant expressed in COS7 cells assessed as luciferase activity after 24 hrs by reporter gene assay. It counts as functional, cell-based, COS-7.

T1 sequence (P10275 whole entry W742C): as the sequence (P10275 whole entry T878A) above, with W742C, A878T counted along it

The pEC50 is −log10 of the EC50, conventionally taken in molar units. In general, solubility refers to the concentration that dissolves in the medium under given conditions. Low readings indicate a poorly soluble substance, high ones a readily soluble substance. As a reminder, the pIC50 is the IC50 on a negative log10 scale, so that one unit is a factor of ten. Regarding `Cc1c(C#N)c(-c2ccc(C#N)cc2)c(C)n1Cc1ccc(Cl)nc1`, the pEC50 on Androgen receptor [1], at Androgen receptor [7] and on Androgen receptor [9] was < 5.00 in each case. Moreover, in [2], the concentration in solution (solubility) came to 0.83 µg/mL (≈ 2.39 µM). Further, the pIC50 at Androgen receptor [3] was 6.04; at Androgen receptor [4] it was 7.62; at Androgen receptor [5], 7.00; at Androgen receptor [6] it was 8.05; on Androgen receptor [8], 7.35.

Consider `Cc1c(C#N)c(-c2ccc(C#N)cc2)c(C)n1Cc1cncc(CO)c1`, for which the pEC50 at Androgen receptor [1], at Androgen receptor [7] and on Androgen receptor [9] was < 5.00 each time. The same molecule yielded a solubility in data set [2] of 3.5 µg/mL (≈ 10.2 µM). Besides, the pIC50 is 6.22 on Androgen receptor [3]; 6.82 on Androgen receptor [4]; 6.36 on Androgen receptor [5]; 7.85 at Androgen receptor [6]; 7.00 at Androgen receptor [8].
